According to ChEMBL document CHEMBL1156108, “Synthesis and biological evaluation of p38alpha kinase-targeting dialkynylimidazoles” (Bioorg Med Chem Lett, 2009):

Tests used:
[1] = target: T1, Mitogen-activated protein kinase 14 (Homo sapiens, UniProt Q16539); experiment: Inhibition of p38alpha by FRET assay
[2] = target: T1, Mitogen-activated protein kinase 14; experiment: Inhibition of p38alpha at 10 uM by FRET assay
Summary of the method: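 Single-concentration screen against p38α, read at a fixed 60 min time-point. Reported as percent inhibition from tests run in duplicate.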

CYP2D6 = CYP2D6 (Homo sapiens, UniProt P10635); experiment: Inhibition of CYP2D6 at 10 uM; format: ADME
[3] = target: Cyclin-dependent kinase 1/cyclin B (Homo sapiens) (UniProt P06493+P14635+Q8WWL7+O95067); experiment: Inhibition of human CDK1/cyclin B at 20 uM by FRET assay; format: protein-complex assay
[4] = target: Mitogen-activated protein kinase 11 (Homo sapiens, UniProt Q15759); experiment: Inhibition of p38beta by FRET assay
[5] = Selectivity ratio for IC50 of p38alpha to IC50 of p38beta
[6] = target: T2, Mitogen-activated protein kinase kinase kinase kinase 4 (Homo sapiens, UniProt O95819); experiment: Inhibition of human MAP4K4 by FRET assay
[7] = target: Tyrosine-protein kinase ABL1 (Homo sapiens) (UniProt P00519); experiment: Inhibition of human ABL1 at 20 uM by FRET assay
[8] = target: Activin receptor type-1B (Homo sapiens) (UniProt P36896); experiment: Inhibition of human ALK4 at 20 uM by FRET assay
[9] = target: RAC-alpha serine/threonine-protein kinase (Homo sapiens) (UniProt P31749); experiment: Inhibition of human AKT1 at 20 uM by FRET assay
[10] = target: Aurora kinase A (Homo sapiens) (UniProt O14965); experiment: Inhibition of human Aurora A at 20 uM by FRET assay
[11] = target: Tyrosine-protein kinase BTK (Homo sapiens) (UniProt Q06187); experiment: Inhibition of human BTK at 20 uM by FRET assay
[12] = target: Serine/threonine-protein kinase Chk1 (Homo sapiens) (UniProt O14757); experiment: Inhibition of human CHK1 at 20 uM by FRET assay
[13] = target: Casein kinase I isoform gamma-2 (Homo sapiens) (UniProt P78368); experiment: Inhibition of human CK1gamma2 at 20 uM by FRET assay
[14] = target: Casein kinase II subunit alpha (Homo sapiens) (UniProt P68400); experiment: Inhibition of human CK2alpha1 at 20 uM by FRET assay
[15] = target: Dual specificity tyrosine-phosphorylation-regulated kinase 3 (Homo sapiens) (UniProt O43781); experiment: Inhibition of human DYRK3 at 20 uM by FRET assay
[16] = target: Epidermal growth factor receptor (Homo sapiens) (UniProt P00533); experiment: Inhibition of human EGFR at 20 uM by FRET assay
[17] = target: Ephrin type-A receptor 2 (Homo sapiens) (UniProt P29317); experiment: Inhibition of human EPHA2 at 20 uM by FRET assay
[18] = target: Receptor tyrosine-protein kinase erbB-2 (Homo sapiens) (UniProt P04626); experiment: Inhibition of human ERBB2 at 20 uM by FRET assay
[19] = target: Fibroblast growth factor receptor 1 (Homo sapiens) (UniProt P11362); experiment: Inhibition of human FGFR1 at 20 uM by FRET assay
[20] = target: Receptor-type tyrosine-protein kinase FLT3 (Homo sapiens) (UniProt P36888); experiment: Inhibition of human FLT3 at 20 uM by FRET assay
[21] = target: Serine/threonine-protein kinase mTOR (Homo sapiens) (UniProt P42345); experiment: Inhibition of human FRAP1 at 20 uM by FRET assay
[22] = target: Glycogen synthase kinase-3 beta (Homo sapiens) (UniProt P49841); experiment: Inhibition of human GSK3-beta at 20 uM by FRET assay
[23] = target: Insulin-like growth factor 1 receptor (Homo sapiens) (UniProt P08069); experiment: Inhibition of human IGF1R at 20 uM by FRET assay
[24] = target: Inhibitor of nuclear factor kappa-B kinase subunit beta (Homo sapiens) (UniProt O14920); experiment: Inhibition of human IKK-beta at 20 uM by FRET assay
[25] = target: Insulin receptor (Homo sapiens) (UniProt P06213); experiment: Inhibition of human INSR at 20 uM by FRET assay
[26] = target: Interleukin-1 receptor-associated kinase 4 (Homo sapiens) (UniProt Q9NWZ3); experiment: Inhibition of human IRAK4 at 20 uM by FRET assay
[27] = target: Tyrosine-protein kinase JAK3 (Homo sapiens) (UniProt P52333); experiment: Inhibition of human JAK3 at 20 uM by FRET assay
[28] = target: Vascular endothelial growth factor receptor 2 (Homo sapiens) (UniProt P35968); experiment: Inhibition of human KDR at 20 uM by FRET assay
[29] = target: Mast/stem cell growth factor receptor Kit (Homo sapiens) (UniProt P10721); experiment: Inhibition of human KIT at 20 uM by FRET assay
[30] = target: Tyrosine-protein kinase Lck (Homo sapiens) (UniProt P06239); experiment: Inhibition of human LCK at 20 uM by FRET assay
[31] = target: Dual specificity mitogen-activated protein kinase kinase 1 (Homo sapiens) (UniProt Q02750); experiment: Inhibition of human MEK1 at 20 uM by FRET assay
[32] = target: T2, Mitogen-activated protein kinase kinase kinase kinase 4; experiment: Inhibition of human MAP4K4 at 20 uM by FRET assay
[33] = target: Mitogen-activated protein kinase 1 (Homo sapiens) (UniProt P28482); experiment: Inhibition of human ERK2 at 20 uM by FRET assay
[34] = target: Mitogen-activated protein kinase 12 (Homo sapiens) (UniProt P53778); experiment: Inhibition of human p38-gamma at 20 uM by FRET assay
[35] = target: Mitogen-activated protein kinase 13 (Homo sapiens) (UniProt O15264); experiment: Inhibition of human p38delta at 20 uM by FRET assay
Summary of the method: (§1)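 Single-point screen at one fixed concentration, run across a panel of 53 additional human kinases, which includes this enzyme.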

[36] = target: Mitogen-activated protein kinase 8 (Homo sapiens) (UniProt P45983); experiment: Inhibition of human JNK1 at 20 uM by FRET assay
[37] = target: Mitogen-activated protein kinase 9 (Homo sapiens) (UniProt P45984); experiment: Inhibition of human JNK2 at 20 uM by FRET assay
[38] = target: MAP kinase-activated protein kinase 2 (Homo sapiens) (UniProt P49137); experiment: Inhibition of human MAPKAPK2 at 20 uM by FRET assay
[39] = target: Serine/threonine-protein kinase MARK2 (Homo sapiens) (UniProt Q7KZI7); experiment: Inhibition of human MARK2 at 20 uM by FRET assay
[40] = target: Hepatocyte growth factor receptor (Homo sapiens) (UniProt P08581); experiment: Inhibition of human MET at 20 uM by FRET assay
[41] = target: Platelet-derived growth factor receptor beta (Homo sapiens) (UniProt P09619); experiment: Inhibition of human PDGFRbeta at 20 uM by FRET assay
[42] = target: Serine/threonine-protein kinase Nek1 (Homo sapiens) (UniProt Q96PY6); experiment: Inhibition of human NEK1 at 20 uM by FRET assay
[43] = target: High affinity nerve growth factor receptor (Homo sapiens) (UniProt P04629); experiment: Inhibition of human NTRK1 at 20 uM by FRET assay
[44] = target: Serine/threonine-protein kinase PAK 4 (Homo sapiens) (UniProt O96013); experiment: Inhibition of human PAK4 at 20 uM by FRET assay
[45] = target: Serine/threonine-protein kinase pim-1 (Homo sapiens) (UniProt P11309); experiment: Inhibition of human PIM1 at 20 uM by FRET assay
[46] = target: Serine/threonine-protein kinase PLK1 (Homo sapiens) (UniProt P53350); experiment: Inhibition of human PLK1 at 20 uM by FRET assay
[47] = target: cAMP-dependent protein kinase catalytic subunit alpha (Homo sapiens) (UniProt P17612); experiment: Inhibition of human PRKACA at 20 uM by FRET assay
[48] = target: Protein kinase C beta type (Homo sapiens) (UniProt P05771); experiment: Inhibition of human PKCbeta1 at 20 uM by FRET assay
[49] = target: RAF proto-oncogene serine/threonine-protein kinase (Homo sapiens) (UniProt P04049); experiment: Inhibition of human RAF1 at 20 uM by FRET assay
[50] = target: Proto-oncogene tyrosine-protein kinase receptor Ret (Homo sapiens) (UniProt P07949); experiment: Inhibition of human RET at 20 uM by FRET assay
[51] = target: Rho-associated protein kinase 1 (Homo sapiens) (UniProt Q13464); experiment: Inhibition of human ROCK1 at 20 uM by FRET assay
[52] = target: Ribosomal protein S6 kinase alpha-3 (Homo sapiens) (UniProt P51812); experiment: Inhibition of human RPS6KA3 at 20 uM by FRET assay
[53] = target: Ribosomal protein S6 kinase beta-1 (Homo sapiens) (UniProt P23443); experiment: Inhibition of human p70S6K at 20 uM by FRET assay; summary of the method: as §1
[54] = target: Proto-oncogene tyrosine-protein kinase Src (Homo sapiens) (UniProt P12931); experiment: Inhibition of human SRC at 20 uM by FRET assay
[55] = target: Tyrosine-protein kinase SYK (Homo sapiens) (UniProt P43405); experiment: Inhibition of human SYK at 20 uM by FRET assay
[56] = target: Angiopoietin-1 receptor (Homo sapiens) (UniProt Q02763); experiment: Inhibition of human TEK at 20 uM by FRET assay

T1 sequence (Q16539 whole entry): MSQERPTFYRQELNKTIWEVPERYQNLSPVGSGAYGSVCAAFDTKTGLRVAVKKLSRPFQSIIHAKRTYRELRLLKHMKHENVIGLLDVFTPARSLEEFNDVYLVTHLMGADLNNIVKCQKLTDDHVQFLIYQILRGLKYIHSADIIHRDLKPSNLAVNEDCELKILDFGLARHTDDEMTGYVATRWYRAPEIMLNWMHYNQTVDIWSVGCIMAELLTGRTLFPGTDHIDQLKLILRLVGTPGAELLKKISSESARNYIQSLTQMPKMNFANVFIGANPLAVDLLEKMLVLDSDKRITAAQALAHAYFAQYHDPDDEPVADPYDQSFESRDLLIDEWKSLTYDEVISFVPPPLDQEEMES
Sequence of CYP2D6 (P10635 whole entry): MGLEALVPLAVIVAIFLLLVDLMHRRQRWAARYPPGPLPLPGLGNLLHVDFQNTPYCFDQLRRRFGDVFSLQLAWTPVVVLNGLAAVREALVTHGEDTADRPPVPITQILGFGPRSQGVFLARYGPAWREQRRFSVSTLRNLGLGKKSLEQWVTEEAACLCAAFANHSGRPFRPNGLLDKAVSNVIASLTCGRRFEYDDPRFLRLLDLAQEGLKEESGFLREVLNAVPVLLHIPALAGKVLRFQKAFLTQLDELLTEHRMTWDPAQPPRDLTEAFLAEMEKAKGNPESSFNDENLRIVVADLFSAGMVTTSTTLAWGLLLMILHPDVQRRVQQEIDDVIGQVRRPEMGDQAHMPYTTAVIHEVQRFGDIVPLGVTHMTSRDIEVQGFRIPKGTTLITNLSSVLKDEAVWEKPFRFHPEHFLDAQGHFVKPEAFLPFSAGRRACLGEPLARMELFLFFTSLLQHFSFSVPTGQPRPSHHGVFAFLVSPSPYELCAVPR
Sequence of Tyrosine-protein kinase Lck (Homo sapiens) (P06239 2-509 limits assumed): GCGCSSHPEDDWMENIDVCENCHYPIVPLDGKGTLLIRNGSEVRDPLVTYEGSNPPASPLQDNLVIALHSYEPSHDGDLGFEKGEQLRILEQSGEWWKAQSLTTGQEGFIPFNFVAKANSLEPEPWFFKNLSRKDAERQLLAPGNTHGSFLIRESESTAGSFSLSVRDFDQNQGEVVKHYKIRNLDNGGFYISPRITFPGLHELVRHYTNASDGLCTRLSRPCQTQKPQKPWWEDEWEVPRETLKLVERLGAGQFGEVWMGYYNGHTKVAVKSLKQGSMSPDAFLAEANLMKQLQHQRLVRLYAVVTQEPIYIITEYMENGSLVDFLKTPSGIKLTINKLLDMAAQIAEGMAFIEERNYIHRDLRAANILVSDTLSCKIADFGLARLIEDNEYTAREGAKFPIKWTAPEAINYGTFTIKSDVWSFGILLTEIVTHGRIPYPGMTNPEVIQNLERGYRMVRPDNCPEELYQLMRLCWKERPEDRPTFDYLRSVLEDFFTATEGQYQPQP
Sequence of Tyrosine-protein kinase JAK3 (Homo sapiens) (P52333 whole entry): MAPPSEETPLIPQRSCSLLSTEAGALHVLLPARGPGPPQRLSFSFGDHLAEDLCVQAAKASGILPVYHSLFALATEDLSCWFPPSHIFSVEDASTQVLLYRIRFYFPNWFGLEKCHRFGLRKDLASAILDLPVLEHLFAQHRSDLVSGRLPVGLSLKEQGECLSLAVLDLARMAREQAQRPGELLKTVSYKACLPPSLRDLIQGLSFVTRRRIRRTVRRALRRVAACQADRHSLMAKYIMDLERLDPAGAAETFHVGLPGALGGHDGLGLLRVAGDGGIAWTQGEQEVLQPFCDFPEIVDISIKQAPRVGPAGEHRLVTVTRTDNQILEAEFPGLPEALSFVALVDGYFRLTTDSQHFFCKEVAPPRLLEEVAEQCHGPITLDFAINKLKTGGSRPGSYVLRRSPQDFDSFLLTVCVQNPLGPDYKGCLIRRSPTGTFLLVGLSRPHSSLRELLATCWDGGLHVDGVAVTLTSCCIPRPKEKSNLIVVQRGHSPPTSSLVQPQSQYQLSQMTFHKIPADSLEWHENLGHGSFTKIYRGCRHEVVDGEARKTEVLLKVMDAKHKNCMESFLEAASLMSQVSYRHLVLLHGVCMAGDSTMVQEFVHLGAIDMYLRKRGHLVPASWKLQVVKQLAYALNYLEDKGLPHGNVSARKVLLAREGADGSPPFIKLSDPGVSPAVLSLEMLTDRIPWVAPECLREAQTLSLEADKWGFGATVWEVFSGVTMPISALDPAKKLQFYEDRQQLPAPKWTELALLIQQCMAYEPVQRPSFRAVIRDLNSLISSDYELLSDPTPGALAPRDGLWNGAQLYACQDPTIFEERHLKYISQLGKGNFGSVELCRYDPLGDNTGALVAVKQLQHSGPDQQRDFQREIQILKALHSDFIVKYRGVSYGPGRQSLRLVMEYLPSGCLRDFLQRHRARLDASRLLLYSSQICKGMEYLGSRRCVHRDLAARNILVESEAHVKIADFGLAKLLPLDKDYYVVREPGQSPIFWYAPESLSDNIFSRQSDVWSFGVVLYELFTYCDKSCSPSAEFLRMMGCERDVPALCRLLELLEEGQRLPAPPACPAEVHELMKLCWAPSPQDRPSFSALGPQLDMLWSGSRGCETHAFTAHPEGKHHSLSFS
Sequence of Casein kinase I isoform gamma-2 (Homo sapiens) (P78368 whole entry, looked up, canonical isoform): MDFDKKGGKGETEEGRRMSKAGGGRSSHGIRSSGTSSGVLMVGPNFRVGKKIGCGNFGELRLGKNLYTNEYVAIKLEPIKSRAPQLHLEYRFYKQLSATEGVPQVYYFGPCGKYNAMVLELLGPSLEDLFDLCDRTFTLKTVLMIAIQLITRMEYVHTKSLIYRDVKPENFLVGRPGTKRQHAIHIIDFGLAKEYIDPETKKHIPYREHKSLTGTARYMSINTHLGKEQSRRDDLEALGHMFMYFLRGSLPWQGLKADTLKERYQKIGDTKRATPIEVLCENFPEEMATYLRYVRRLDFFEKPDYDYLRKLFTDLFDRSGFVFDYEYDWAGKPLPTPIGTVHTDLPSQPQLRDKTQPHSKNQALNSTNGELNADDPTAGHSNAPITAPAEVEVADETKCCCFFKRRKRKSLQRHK
Sequence of Insulin-like growth factor 1 receptor (Homo sapiens) (P08069 31-736 limits assumed): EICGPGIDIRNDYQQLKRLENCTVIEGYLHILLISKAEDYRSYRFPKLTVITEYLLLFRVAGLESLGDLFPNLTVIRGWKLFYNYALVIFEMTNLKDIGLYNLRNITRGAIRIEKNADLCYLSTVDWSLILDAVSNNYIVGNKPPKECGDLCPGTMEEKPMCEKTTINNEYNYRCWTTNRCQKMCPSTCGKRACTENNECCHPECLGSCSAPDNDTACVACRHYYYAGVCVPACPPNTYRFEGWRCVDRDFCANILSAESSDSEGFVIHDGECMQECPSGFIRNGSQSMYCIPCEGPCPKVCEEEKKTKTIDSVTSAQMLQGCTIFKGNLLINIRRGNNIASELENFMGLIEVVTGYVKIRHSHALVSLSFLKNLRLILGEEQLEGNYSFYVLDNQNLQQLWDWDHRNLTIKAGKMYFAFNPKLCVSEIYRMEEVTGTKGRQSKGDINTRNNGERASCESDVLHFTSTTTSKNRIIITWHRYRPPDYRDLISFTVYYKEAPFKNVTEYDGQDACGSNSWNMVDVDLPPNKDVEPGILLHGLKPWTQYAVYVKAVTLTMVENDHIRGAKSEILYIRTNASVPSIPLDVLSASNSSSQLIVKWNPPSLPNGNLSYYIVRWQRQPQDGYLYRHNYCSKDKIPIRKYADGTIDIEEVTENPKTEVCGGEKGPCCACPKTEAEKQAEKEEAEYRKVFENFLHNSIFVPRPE
Sequence of Insulin-like growth factor 1 receptor (Homo sapiens) (P08069 741-1367 limits assumed): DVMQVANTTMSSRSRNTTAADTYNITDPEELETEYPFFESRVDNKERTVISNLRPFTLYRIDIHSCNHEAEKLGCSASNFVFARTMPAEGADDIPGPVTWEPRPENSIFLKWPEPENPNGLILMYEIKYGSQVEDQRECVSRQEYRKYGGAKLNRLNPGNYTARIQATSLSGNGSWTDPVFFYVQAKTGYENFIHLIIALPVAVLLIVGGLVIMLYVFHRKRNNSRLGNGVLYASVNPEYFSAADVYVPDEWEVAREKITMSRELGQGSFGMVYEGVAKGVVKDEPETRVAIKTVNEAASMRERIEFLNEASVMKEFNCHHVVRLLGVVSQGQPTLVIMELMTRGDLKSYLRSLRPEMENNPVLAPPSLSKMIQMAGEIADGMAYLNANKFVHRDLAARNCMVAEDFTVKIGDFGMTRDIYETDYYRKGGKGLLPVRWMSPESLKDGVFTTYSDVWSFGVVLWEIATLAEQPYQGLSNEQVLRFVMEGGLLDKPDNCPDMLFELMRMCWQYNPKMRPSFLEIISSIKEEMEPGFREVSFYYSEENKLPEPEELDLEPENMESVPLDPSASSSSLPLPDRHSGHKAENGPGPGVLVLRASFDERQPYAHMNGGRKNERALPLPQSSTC
Sequence of Dual specificity tyrosine-phosphorylation-regulated kinase 3 (Homo sapiens) (O43781 whole entry): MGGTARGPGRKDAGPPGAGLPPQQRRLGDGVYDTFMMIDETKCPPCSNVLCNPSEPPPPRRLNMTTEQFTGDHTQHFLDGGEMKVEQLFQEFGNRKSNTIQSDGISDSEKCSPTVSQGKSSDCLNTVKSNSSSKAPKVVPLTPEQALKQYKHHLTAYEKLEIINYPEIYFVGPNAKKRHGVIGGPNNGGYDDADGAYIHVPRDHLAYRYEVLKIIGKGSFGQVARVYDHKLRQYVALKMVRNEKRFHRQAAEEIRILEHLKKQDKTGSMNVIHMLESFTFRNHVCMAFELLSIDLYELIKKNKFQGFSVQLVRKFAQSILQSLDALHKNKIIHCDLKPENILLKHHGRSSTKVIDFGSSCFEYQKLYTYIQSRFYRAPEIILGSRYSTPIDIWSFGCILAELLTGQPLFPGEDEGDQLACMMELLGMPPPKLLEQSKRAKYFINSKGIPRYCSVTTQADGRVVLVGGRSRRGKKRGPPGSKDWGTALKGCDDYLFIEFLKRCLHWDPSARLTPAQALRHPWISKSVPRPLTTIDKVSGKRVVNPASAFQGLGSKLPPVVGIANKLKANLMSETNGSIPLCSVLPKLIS

OCCc1cc(Cl)n2c(-c3ccncc3)c(-c3ccc(F)cc3)nc2c1
IC50 [1]: 370 nM

OCCC#Cc1nc(-c2ccc(F)cc2)c(-c2ccncc2)n1C#Cc1ccccc1
inhibition [2]: 75%

OCC#Cc1nc(-c2ccncc2)c(-c2ccc(F)cc2)n1C#Cc1ccccc1
inhibition [2]: 63%

OCC#Cc1nc(-c2ccc(F)cc2)c(-c2ccncc2)n1C#Cc1ccccc1
inhibition [2]: 83%

C#Cc1nc(-c2ccncc2)c(-c2ccc(F)cc2)n1C#Cc1ccccc1
inhibition [2]: 19%

C[S+]([O-])c1ccc(-c2nc(-c3ccncc3)c(-c3ccc(F)cc3)[nH]2)cc1 (stereo not given) [SB-203580]
inhibition at 10 µM (CYP2D6): 78%

OCCC#Cc1nc(-c2ccncc2)c(-c2ccc(F)cc2)n1C#Cc1ccccc1
inhibition [2]: 53%

C#Cn1c(C#CCCO)nc(-c2ccc(F)cc2)c1-c1ccncc1
inhibition [3]: 3%
inhibition at 10 µM (CYP2D6): 4%
IC50 [1]: 200 nM
IC50 [4]: 5400 nM
inhibition [2]: 100%
Ratio IC50 [5]: > 25
IC50 [6]: 4200 nM
inhibition [7]: 15%
inhibition [8]: 72%
inhibition [9]: 29%
inhibition [10]: 7%
inhibition [11]: 9%
inhibition [12]: 5%
inhibition [13]: 36%
inhibition [14]: 3%
inhibition [15]: 8%
inhibition [16]: 84%
inhibition [17]: 23%
inhibition [18]: 41%
inhibition [19]: 8%
inhibition [20]: 17%
inhibition [21]: 6%
inhibition [22]: 44%
inhibition [23]: -1%
inhibition [24]: 5%
inhibition [25]: 7%
inhibition [26]: 1%
inhibition [27]: 4%
inhibition [28]: 36%
inhibition [29]: 5%
inhibition [30]: 48%
inhibition [31]: 10%
inhibition [32]: 92%
inhibition [33]: 6%
inhibition [34]: 14%
inhibition [35]: 12%
inhibition [36]: 21%
inhibition [37]: 88%
inhibition [38]: 3%
inhibition [39]: 14%
inhibition [40]: 11%
inhibition [41]: 10%
inhibition [42]: 11%
inhibition [43]: 1%
inhibition [44]: 8%
inhibition [45]: 3%
inhibition [46]: 7%
inhibition [47]: 50%
inhibition [48]: 80%
inhibition [49]: 82%
inhibition [50]: 21%
inhibition [51]: 15%
inhibition [52]: 0%
inhibition [53]: 7%
inhibition [54]: 27%
inhibition [55]: 3%
inhibition [56]: 5%

C#Cc1nc(-c2ccc(F)cc2)c(-c2ccncc2)n1C#Cc1ccccc1
inhibition [2]: 28%
